Holding throughout (type): functional, cell-based
Assay [1] concerns MIA PaCa-2. Description: Inhibition of colony formation in human MIA PaCa-2 cells at 0.6 uM measured after 7 to 9 days in presence of necroptosis inhibitor necrostatin-1 by crystal violet staining based assay. The note with it: time day 7-9. In outline:
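Cells seeded overnight in 96-well plates at 300 cells/well (MIA PaCa-2) or 600 cells/well (BxPC-3), in RPMI 1640 with 10% FBS. Inhibitor added 1 h before compound, then continuous exposure for 7–9 days until control wells were 80–90% confluent. Stained with 0.05% crystal violet for 30 min, imaged after overnight drying and quantified.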

Assay [2] concerns MIA PaCa-2. Description: Inhibition glutathione synthesis in human MIA PaCa-2 cells at 1 to 2 uM measured after 2 to 4 hrs by GSH/GSSG-glo assay. The note with it: dose microM 1-2, time hrs 2-4. The essentials: (§1)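 GSH/GSSG-Glo luminescent assay: 15,000–20,000 MIA PaCa-2 cells per well, attached overnight, treated 2 h and 4 h. Cells were lysed with total or oxidized glutathione reagent, then luciferin generation (30 min, room temperature) and detection reagents added. Luminescence was read after 15 min. Ratio was computed from net RLU as (total − GSSG)/(GSSG/2).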

For assay [3], the system named is MIA PaCa-2. The assay can be described thus: Down regulation of LRPPRC expression in human MIA PaCa-2 cells at 3 times IC50 measured after 4 hrs by proteomics analysis.
Assay [4] relates to PANC-1. Description: Down regulation of LRPPRC expression in human PANC-1 cells at 3 times IC50 measured after 1 to 24 hrs by proteomics analysis. The note with it: time hrs 1-24.
The subject of assay [5] is MIA PaCa-2. The assay can be described thus: Down regulation of LRPPRC expression in human MIA PaCa-2 cells at 3 times IC50 measured after 4 hrs in presence of NAC by proteomics analysis.
For assay [6], the system named is MIA PaCa-2. The assay can be described thus: Down regulation of PNPT1 expression in human MIA PaCa-2 cells at 3 times IC50 measured after 4 hrs in presence of NAC by proteomics analysis.
The test system of assay [7] is MIA PaCa-2. The assay can be described thus: Down regulation of LRPPRC expression in human MIA PaCa-2 cells at 3 times IC50 measured after 4 hrs in presence of NQO1 inhibitor dicoumarol by proteomics analysis.
The test system of assay [8] is MIA PaCa-2. Description: Down regulation of PNPT1 expression in human MIA PaCa-2 cells at 3 times IC50 measured after 4 hrs in presence of NQO1 inhibitor dicoumarol by proteomics analysis.
In assay [9] the test system is MIA PaCa-2. The assay can be described thus: Induction of reactive oxygen species in human MIA PaCa-2 cells assessed as reduction in GSH to GSSG ratio at 1 to 2 uM measured after 2 to 4 hrs by GSH/GSSG-glo assay. The note with it: dose microM 1-2, time hrs 2-4. In outline: as §1
In assay [10] the test system is PANC-1. Description: Down regulation of PNPT1 expression in human PANC-1 cells at 3 times IC50 measured after 1 to 24 hrs by proteomics analysis. The note with it: time hrs 1-24.
Assay [11] concerns MIA PaCa-2. Description: Down regulation of PNPT1 expression in human MIA PaCa-2 cells at 3 times IC50 measured after 4 hrs by proteomics analysis.
The test system of assay [12] is MIA PaCa-2. Description: Induction of ferroptosis in human MIA PaCa-2 cells assessed as increase in lipid peroxidation at 0.5 uM measured after 24 hrs by C11-BODIPY dye based fluorescence assay. In outline: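 MIA PaCa-2 cells were treated for the set time, then given 10 μM C11-BODIPY for 30 min at 37 °C and washed. Fluorescence was read at 581/591 nm (reduced dye) and 488/510 nm (oxidized dye). The intensity ratio was compared by unpaired t-test.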

Assay [13] deals with MIA PaCa-2. The assay can be described thus: Induction of ferroptosis in human MIA PaCa-2 cells assessed as increase in lipid peroxidation at 20 to 40 uM measured after 24 hrs by C11-BODIPY dye based fluorescence assay. The note with it: dose microM 20-40, time 24.0 hrs. In outline:
(§2)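 MIA PaCa-2 cells (RPMI 1640, 10% FBS, 37 °C, 5% CO2) exposed to compound for the set time, then 10 μM C11-BODIPY added for 30 min at 37 °C. After two DPBS washes, read in HBSS at 581/591 nm (reduced dye) and 488/510 nm (oxidized dye); emission ratio calculated, unpaired Student's t-test.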

For assay [14], the system named is MIA PaCa-2. The assay can be described thus: Induction of ferroptosis in human MIA PaCa-2 cells assessed as increase in lipid peroxidation at 100 uM measured after 24 hrs by C11-BODIPY dye based fluorescence assay. In outline:
as §2

Assay [15] concerns MIA PaCa-2. The assay can be described thus: Induction of reactive oxygen species in human MIA PaCa-2 cells at 200 uM measured after 30 mins in presence of N-acetylcysteine by CM-H2DCFDA dye based fluorescence assay. In outline: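 MIA PaCa-2 cells seeded at 1.8 × 10⁴/well, attached overnight, then loaded with 10 μM CM-H2DCFDA in HBSS for 40 min at 37 °C. Washed twice with warm DPBS; compounds added in HBSS. N-acetylcysteine used at 3 mM. Fluorescence read at Ex 483 / Em 530 nm, with the 30 min point taken. Unpaired t-test.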

Activity calls are given as the source filed them. The calls are words filed in the database; no cut-off is given here.

Consider `CC(=O)c1cc2c(o1)C(=O)c1ccccc1C2=O`, for which the inhibition result in the assay on MIA PaCa-2 [1] was “inactive”. Besides, the inhibition result in the assay with MIA PaCa-2 [2] is “Active”. The result in the assay with MIA PaCa-2 [3], in the assay on MIA PaCa-2 [5], with MIA PaCa-2 [6], in the assay on MIA PaCa-2 [9] and in the assay on MIA PaCa-2 [11] was Active. In addition, the outcome in the assay on PANC-1 [4], with MIA PaCa-2 [7], in the assay with MIA PaCa-2 [8] and in the assay on PANC-1 [10] was inactive.
Consider `COC(=O)c1ccc([C@H]2c3[nH]c4ccccc4c3C[C@H](C(=O)OC)N2C(=O)CCl)cc1`, for which the result in the assay with MIA PaCa-2 [12] was Active.
On to `CCOc1ccccc1-n1c(C(C)N2CCN(C(=O)COc3ccc(Cl)cc3)CC2)nc2ccccc2c1=O` (stereo not given), for which the outcome with MIA PaCa-2 [13] was Active.
Regarding `CC(C)(C)OO`, the outcome in the assay on MIA PaCa-2 [14] was Active. For the same compound, the outcome with MIA PaCa-2 [15] was inactive.

The record behind these values is ChEMBL document CHEMBL4725371, “A Novel Redox Modulator Induces a GPX4-Mediated Cell Death That Is Dependent on Iron and Reactive Oxygen Species” (J Med Chem, 2020).
